Published values from different studies.
Each line is one published result; the experiments were not run side by side.
Target: Serine/threonine-protein kinase ICK (CILK1, Homo sapiens, UniProt Q9UPZ9)
Residues used in one study (Q9UPZ9 1-632): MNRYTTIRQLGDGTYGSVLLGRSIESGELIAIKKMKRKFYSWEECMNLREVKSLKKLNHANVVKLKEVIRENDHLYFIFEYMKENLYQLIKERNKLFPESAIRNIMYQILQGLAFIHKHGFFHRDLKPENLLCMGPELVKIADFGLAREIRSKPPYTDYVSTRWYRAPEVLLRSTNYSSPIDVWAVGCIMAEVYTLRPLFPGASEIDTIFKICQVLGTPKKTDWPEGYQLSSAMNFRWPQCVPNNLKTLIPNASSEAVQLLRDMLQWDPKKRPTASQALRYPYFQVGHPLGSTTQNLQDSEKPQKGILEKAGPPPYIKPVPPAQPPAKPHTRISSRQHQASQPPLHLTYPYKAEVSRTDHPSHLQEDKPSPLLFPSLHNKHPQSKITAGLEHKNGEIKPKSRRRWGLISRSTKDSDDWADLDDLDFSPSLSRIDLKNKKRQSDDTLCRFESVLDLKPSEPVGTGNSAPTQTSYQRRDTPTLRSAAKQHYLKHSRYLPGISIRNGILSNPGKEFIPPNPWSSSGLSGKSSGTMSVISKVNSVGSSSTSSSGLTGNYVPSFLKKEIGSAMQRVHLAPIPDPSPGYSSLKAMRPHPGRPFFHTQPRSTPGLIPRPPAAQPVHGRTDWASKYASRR

SMILES | assay | conditions | measurement | result
CN1CC(Oc2cnc(C#N)cc2-c2ccn3nc(NC(=O)C4CC4)cc3c2)C1 | enzyme activity, inhibitor | 1 µM | inhibition | -20%
Nc1ncnc2occ(-c3ccc(NC(=O)Nc4cc(C(F)(F)F)ccc4F)cc3)c12 | cell-free assay | 20 µM | remaining signal | 12%
O=C1NC(c2ccccn2)Sc2ccccc21 (stereo not drawn) | cell-free assay, competition with immobilised ligand | 1 µM | remaining binding | 86%
Cc1ccc(C(=O)NCc2ccsc2)cc1C#Cc1cn(C(C)C)c2ncnc(N)c12 | enzyme activity, inhibitor | 1 µM | activity vs control | 103%
CC(C)(O)[C@H]1CC[C@H](Nc2ccc3ncc(-c4cccc(C(F)(F)F)c4)n3n2)CC1 | enzyme activity, inhibitor | 1 µM | remaining activity | 86%
Cc1sc(C(=O)NC2COC2)cc1-n1cc(NC(=O)Nc2c(F)cccc2Cl)cn1 | enzyme activity, inhibitor | 10 µM | remaining activity | 100%
CO[C@@H](C)c1c(Nc2ccc([C@H](N(C)C(=O)C3CCS(=O)(=O)CC3)C(F)(F)F)cc2)cnc2cc(Cl)nn12 | cell-free assay, competition with immobilised ligand | 1 µM | remaining binding | 70%
Cc1ccc(C(=O)Nc2ccc(CN3CCN(C)CC3)c(C(F)(F)F)c2)cc1C#Cc1cnc2cccnn12 | enzyme activity | 23.5 nM | remaining activity | 96%
O=C(Nc1cnn(-c2csc(C(=O)NC3COC3)c2)c1)Nc1c(F)cccc1Cl | enzyme activity, inhibitor | 5 µM | remaining activity | 96.6%
